DAGLB inhibitor: diacylglycerol lipase beta (human) inhibition; Q8NCG7; HEK293T DAGLB membrane lysate, EnzChek fluorogenic substrate; inhibition, % at 5.17 µM; hit rate 0.059% among 340,000; in the data active = inhibition above about 34%
FAS-TE inh: blocks the thioesterase domain of human fatty acid synthase. P49327. inhibition, % at 15 µM. AID 602261. recombinant FAS-TE, OMFH fluorogenic substrate, fluorescence endpoint. hit rate 0.67% among 360,000;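 active = compounds whose normalised, plate-corrected inhibition of enzyme fluorescence in the single-dose primary screen is 50% or more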
hiPSC survival: increases survival of single human iPS cells; hiPSC single-cell survival, ATPlite luminescence; 100% = ROCK inhibitor wells, 0% = DMSO; survival enhancement, % at 20 µM; hit rate 0.044% among 360,000; AID 602274; in the data active = survival enhancement above about 18%;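 also: cells exposed to compounds for 16 hours before the ATP read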
SKN-1 block: blocks SKN-1 activity in C. elegans | C. elegans VP596 Pgst-4::GFP/RFP ratio, acrylamide-induced, 24 h | inhibition, % at 21.8 µM | hit rate 0.49% among 360,000 | AID 624304;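 active = interference check ratio from 0.5 to 1.5 plus GFP to RFP signal ratio inhibition reaching or exceeding a fixed threshold, cut at about 30% in these data, passing the limit was not always enough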
MT1-MMP act inh: blocks activation of human MT1-MMP. AID 651647. P50281. GFP/RFP ratio change, % at 20 µM. HT1080 RFP-PRO-GFP cells, GFP/RFP ratio fluorescence, overnight; percent of plate control window, DMSO zero. hit rate 0.061% among 360,000;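 active = GFP/RFP ratio change of at least 30% with cell ATP level not reduced by more than half and red fluorescence within 50% of control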
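Test system: HT1080 RFP-PRO-GFP cells; Benchmarks: DMSO and RFP-L50D-GFP cell wells; Timing: cells overnight before dosing, compound overnight, 37 °C, 5% CO2; Compound: one 20 µM compound dose with 1% DMSO; Read-out: GFP/RFP fluorescence ratio.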
FAS-TE inh conf: confirmation of human fatty acid synthase thioesterase inhibitors; shares compounds with FAS-TE inh; recombinant FAS-TE, OMFH fluorogenic substrate, fluorescence; inhibition, % at 15 µM; hit rate 45% among 2,300;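 active = compounds inhibiting the enzyme by at least 50% at 15 µM in any one of the replicates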
Of the large screens only hits and unclear results are named; the others gave an inactive call (follow-up assays come after a bar, where shown). This is a sample that favours compounds with a hit; in the whole collection about 1.3% have one here.

CCCn1c(=S)[nH]c2sc3c(c2c1=O)CCCC3	none
c1ccc2sc(NC3=NCN(C4CCCCC4)CN3)nc2c1	none
NC(=O)C1(N2CCCCC2)CCN(C(=O)c2cc(COc3c(F)cccc3F)on2)CC1	none
COc1ccc(C2CC(c3cccs3)=NN2C(=O)CSc2nc(=O)n3ccc(C)cc3n2)cc1 (centres undefined)	FAS-TE inh 57 | FAS-TE inh conf 57
O=C(NCc1ccc2c(c1)OCO2)c1cccc(C(=O)NCc2ccc3c(c2)OCO3)c1	none
COc1ccc(C(=O)N/C(=C\c2cn(S(=O)(=O)N(C)C)c3ccccc23)C(=O)NC(C)C)cc1	FAS-TE inh 65 | FAS-TE inh conf inactive
Cc1cccc2cc(/C=N/Nc3ccc(C(=O)O)cc3)c(Cl)nc12	FAS-TE inh 53.9 | FAS-TE inh conf 49.7
Cc1ccc2c(c1)[C@H]1[C@H](CO2)[C@H](c2ccccc2)[C@]2(C)C(=O)Nc3cc(F)ccc3C(=O)N12	FAS-TE inh 54 | FAS-TE inh conf inactive
CC(=O)c1cccc(NC(=O)C2Cc3c(-c4ccc5c(c4)OCO5)ccnc3O2)c1 (centres undefined)	none (no result: DAGLB inhibitor)
C[C@@]12C(=O)Nc3cc(F)ccc3C(=O)N1[C@H]1c3cc(Br)ccc3OC[C@@H]1[C@@H]2c1ccccc1	FAS-TE inh 80 | FAS-TE inh conf inactive
COc1cccc(C(O)c2nc(-c3ccc4ccccc4c3)cs2)c1 (centres undefined)	none (no result: DAGLB inhibitor)
O=C(CCNC(=O)c1ccc([N+](=O)[O-])cc1)NCc1ccccc1	FAS-TE inh 60 | FAS-TE inh conf 72
Cn1c(=O)c2cc3c(nc2n(C)c1=O)CC(c1ccccc1)CC3=O (centres undefined)	FAS-TE inh 60 | FAS-TE inh conf 51
COc1ccc2ncc(S(=O)(=O)c3ccccc3)c(N3CCC4(CC3)OCCO4)c2c1	none
CCCNC(=O)C1(C)CCCN(Cc2ccc(-c3ccccc3)cc2)C1 (centres undefined)	none (no result: DAGLB inhibitor)
O=C(Cc1cccc(C(F)(F)F)c1)OCN1C(=O)c2ccccc2C1=O	FAS-TE inh 50.7 | FAS-TE inh conf 46.0
CC(C)C(N)c1csc(NC(=O)Nc2ccc(OC(F)(F)F)cc2)n1 (centres undefined)	none (no result: DAGLB inhibitor)
Cc1nn(-c2ccccc2)c(Cl)c1CN(C(=O)CCl)c1cccc2ccccc12	none
O=C(NCC1CCCCC1)c1cc([N+](=O)[O-])ccc1Cl	FAS-TE inh 51 | FAS-TE inh conf 56
CC1CCN(S(=O)(=O)c2ccc3c(c2)c(=O)c(C(=O)N2CCOCC2)cn3C)CC1	none
O=c1cc(-c2ccccc2F)oc2ccccc12	none
Cc1ccc(NC(=O)c2cc(S(=O)(=O)N(C)C)ccc2N2CCCC2)cc1F	FAS-TE inh 51 | FAS-TE inh conf 58
CN1CCN(c2ccc(NC(=O)c3cc4ccccc4o3)cc2)CC1	none
CC(Cc1ccccc1)NC(=O)c1cc([N+](=O)[O-])ccc1Cl (centres undefined)	FAS-TE inh 58 | FAS-TE inh conf 70
CCCc1c(Cc2cccc(F)c2)ncn1Cc1cccc(-c2ccccc2)c1	none (no result: DAGLB inhibitor, FAS-TE inh, hiPSC survival)
CCCCCCCCCCCCCCCCCCNc1ccn(C2OC(COP(=O)(O)OCC3OC(n4cc(F)c(=O)[nH]c4=O)CC3O)C(O)C2O)c(=O)n1 (centres undefined)	FAS-TE inh 54.7 | FAS-TE inh conf inactive
CCOc1ccccc1N(CC)C(=O)c1ccc2c(=O)n3c(nc2c1)CCCCC3	FAS-TE inh 56.6 | FAS-TE inh conf 77.4
O=C1OCCN1C(=O)[C@H]1[C@H](c2ccc([N+](=O)[O-])cc2)C(c2ccc(F)cc2)=NN1c1ccccc1	FAS-TE inh 84 | FAS-TE inh conf inactive
C/C(=N/NS(=O)(=O)c1ccc(Br)cc1)c1cccc(NC(=O)C2CC2)c1	none
CN(c1ccccc1)S(=O)(=O)c1cccc(NC(=O)CCNC(=O)c2ccc([N+](=O)[O-])cc2)c1	FAS-TE inh 54 | FAS-TE inh conf 61
CN(C)CCCNC(=O)CC1C[C@H](C(=O)N2CCOCC2)[C@@]2(CCC3CCCC3)c3[nH]c4ccccc4c3CCN2C1=O (some centres undefined)	FAS-TE inh 77.8 | FAS-TE inh conf 85.7
COc1ccc(S(=O)(=O)N(C)C[C@@H]2OCCCC[C@H](C)Oc3ccc(NC(=O)Nc4ccc(C(F)(F)F)cc4)cc3C(=O)N([C@H](C)CO)C[C@H]2C)cc1	FAS-TE inh 85 | FAS-TE inh conf inactive
CCOC(=O)C1=CC[C@H]2c3c(c4ccccc4n3C)C(=O)C1N2C(=O)OC(C)(C)C	FAS-TE inh 63 | FAS-TE inh conf 46
COc1ccc(N=C2C(=Nc3ccc(OC)cc3)N(c3ccc(N(C)C)cc3)C(=S)N2c2ccc(OC)cc2)cc1	FAS-TE inh 80 | FAS-TE inh conf inactive
COc1ccc(CC(=O)N(C)Cc2ccc(C(C)(C)C)cc2)cc1S(=O)(=O)N1CCOCC1	FAS-TE inh 80 | FAS-TE inh conf 82
CCCS(=O)(=O)NC(=O)C1(C)CCCN(C(=O)c2cccc(Cl)c2)C1 (centres undefined)	none (no result: DAGLB inhibitor)
O=C(CC1C[C@H](C(=O)N2CCOCC2)[C@@]2(CCC3CCCC3)c3[nH]c4ccccc4c3CCN2C1=O)NCCC1=CCCCC1 (some centres undefined)	FAS-TE inh 73.2 | FAS-TE inh conf 38.5
c1ccc(N2CCN(c3cccc(-c4cc5ccccc5s4)n3)CC2)nc1	none (no result: DAGLB inhibitor)
C[C@@]12C(=O)Nc3cc(F)c(F)cc3C(=O)N1[C@H]1c3cc(Cl)ccc3OC[C@@H]1[C@@H]2c1ccccc1	FAS-TE inh 74.3 | FAS-TE inh conf inactive
CCSc1ncc(/C=N/Nc2ccc(Cl)cc2)n1C	none
Cc1ccc(-c2c(C(=O)N(C)Cc3ccccc3)oc(=O)c3ccccc23)cc1	FAS-TE inh 53.6 | FAS-TE inh conf 51.1
COC(=O)C1=C(C)NC(=O)NC1c1ccc(OC)c(OC)c1 (centres undefined)	none
CN1C(C)(C)CC(O)(C(=O)O)CC1(C)C	none (no result: DAGLB inhibitor)
CCOc1ccc(S(=O)(=O)N(C(=O)c2ccco2)c2cc3sc(=O)oc3c3ccccc23)cc1	FAS-TE inh 51 | FAS-TE inh conf inactive
CC(=O)c1ccc(OCc2nnn(CC(=O)O)c2-c2ccccc2)cc1	none (no result: DAGLB inhibitor)
c1ccc2c(c1)Cn1c-2nc2ccccc21	none
CC1(Cc2cc(Cl)ccc2C(F)(F)F)C(=O)Nc2ccc(OC(F)(F)F)cc21 (centres undefined)	none (no result: DAGLB inhibitor)
CN(C)S(=O)(=O)c1cccc(NC(=O)c2cc([N+](=O)[O-])ccc2N2CCCCC2)c1	FAS-TE inh 59 | FAS-TE inh conf 55
C/C(=C\c1ccc(C(=O)O)cc1)c1ccc2c(c1)C(C)(C)CCC2(C)C	FAS-TE inh 73 | FAS-TE inh conf inactive
COc1ccc(S(=O)(=O)N(C(=O)c2ccco2)c2cc3sc(=O)oc3c3ccccc23)cc1	FAS-TE inh 90 | FAS-TE inh conf inactive

Compound activity deposited in PubChem BioAssay by several laboratories.
